Results taken from ChEMBL document CHEMBL5712886, “Discovery and Characterization of GSK2801, a Selective Chemical Probe for the Bromodomains BAZ2A and BAZ2B” (J Med Chem, 2016).
Activity calls are given as the source filed them. The rule behind the calls is not given here.

How the values were obtained:
[1] = molecular target: Transcription initiation factor TFIID subunit 1-like (Homo sapiens) (UniProt Q8IZX4); test: Binding affinity to biotinylated TAF1L bromodomain-1 (unknown origin) expressed in Escherichia coli at 0.2 to 1 uM by Biolayer Interferometric analysis; conditions: dose 0.2-1 µM
Outline: (§1)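 Bromodomains carrying a BirA biotin ligase targeting sequence, coexpressed with BirA in bacteria to give homogeneous in vivo biotin labelling, checked by mass spectrometry. Biotinylated proteins probed by biolayer interferometry with compound at two concentrations, 0.2 and 1.0 μM.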

[2] = molecular target: Protein polybromo-1 (Homo sapiens) (UniProt Q86U86); test: Binding affinity to biotinylated PB1 bromodomain-5 (unknown origin) expressed in Escherichia coli at 0.2 to 1 uM by Biolayer Interferometric analysis; conditions: dose 0.2-1 µM; outline: as §1
Protein polybromo-1 (Homo sapiens), sequence (Q86U86 whole entry): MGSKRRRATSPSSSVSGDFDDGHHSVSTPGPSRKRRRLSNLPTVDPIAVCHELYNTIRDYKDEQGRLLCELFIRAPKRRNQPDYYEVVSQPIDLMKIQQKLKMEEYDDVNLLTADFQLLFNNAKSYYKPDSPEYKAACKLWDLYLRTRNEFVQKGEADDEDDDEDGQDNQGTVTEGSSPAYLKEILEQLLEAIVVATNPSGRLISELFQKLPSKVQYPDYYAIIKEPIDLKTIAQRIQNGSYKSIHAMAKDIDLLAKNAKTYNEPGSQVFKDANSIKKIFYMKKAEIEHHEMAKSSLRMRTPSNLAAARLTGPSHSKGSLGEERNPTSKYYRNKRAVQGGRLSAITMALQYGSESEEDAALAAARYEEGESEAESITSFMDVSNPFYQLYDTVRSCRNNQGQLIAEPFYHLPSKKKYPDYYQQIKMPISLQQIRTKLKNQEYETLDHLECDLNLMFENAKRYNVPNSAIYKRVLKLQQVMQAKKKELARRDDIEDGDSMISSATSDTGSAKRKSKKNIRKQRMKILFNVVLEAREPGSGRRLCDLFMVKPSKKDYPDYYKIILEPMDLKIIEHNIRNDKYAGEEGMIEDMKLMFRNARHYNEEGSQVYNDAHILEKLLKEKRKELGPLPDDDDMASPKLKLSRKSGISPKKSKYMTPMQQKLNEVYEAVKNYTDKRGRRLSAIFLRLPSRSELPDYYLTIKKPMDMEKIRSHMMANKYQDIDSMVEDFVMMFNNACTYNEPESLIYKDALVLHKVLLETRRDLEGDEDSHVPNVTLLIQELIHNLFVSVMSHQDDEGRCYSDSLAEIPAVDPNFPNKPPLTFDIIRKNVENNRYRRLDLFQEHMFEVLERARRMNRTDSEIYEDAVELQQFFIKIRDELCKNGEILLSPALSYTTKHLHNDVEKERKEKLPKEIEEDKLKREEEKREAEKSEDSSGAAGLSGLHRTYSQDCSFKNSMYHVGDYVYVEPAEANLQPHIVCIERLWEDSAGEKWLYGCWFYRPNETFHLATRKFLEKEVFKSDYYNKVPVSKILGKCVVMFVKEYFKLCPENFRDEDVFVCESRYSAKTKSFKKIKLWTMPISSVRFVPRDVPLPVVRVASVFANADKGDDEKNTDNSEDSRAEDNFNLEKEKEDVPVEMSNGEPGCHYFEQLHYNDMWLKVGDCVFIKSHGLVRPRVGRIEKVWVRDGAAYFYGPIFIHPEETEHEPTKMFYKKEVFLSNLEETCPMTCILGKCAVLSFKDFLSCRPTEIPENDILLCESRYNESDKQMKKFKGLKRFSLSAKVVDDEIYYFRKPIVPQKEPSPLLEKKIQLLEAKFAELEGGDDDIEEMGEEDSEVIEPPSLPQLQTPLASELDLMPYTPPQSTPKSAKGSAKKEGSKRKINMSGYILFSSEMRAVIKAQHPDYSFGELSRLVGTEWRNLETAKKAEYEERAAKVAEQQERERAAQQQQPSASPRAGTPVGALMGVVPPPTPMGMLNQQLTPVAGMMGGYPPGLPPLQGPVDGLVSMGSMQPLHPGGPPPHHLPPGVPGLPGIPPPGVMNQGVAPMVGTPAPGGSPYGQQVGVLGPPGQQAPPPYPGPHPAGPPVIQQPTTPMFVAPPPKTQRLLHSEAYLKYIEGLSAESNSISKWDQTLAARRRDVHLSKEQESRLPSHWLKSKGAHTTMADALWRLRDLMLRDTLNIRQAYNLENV

[3] = molecular target: Bromodomain testis-specific protein (Homo sapiens) (UniProt Q58F21); test: Binding affinity to biotinylated BRDT bromodomain-1 (unknown origin) expressed in Escherichia coli at 0.2 to 1 uM by Biolayer Interferometric analysis; conditions: dose 0.2-1 µM; outline: as §1
[4] = molecular target: Bromodomain-containing protein 7 (Homo sapiens) (UniProt Q9NPI1); test: Binding affinity to biotinylated BRD7 (unknown origin) expressed in Escherichia coli at 0.2 to 1 uM by Biolayer Interferometric analysis; conditions: dose 0.2-1 µM; outline: as §1
[5] = molecular target: SWI/SNF-related matrix-associated actin-dependent regulator of chromatin subfamily A member 2 (Homo sapiens, UniProt P51531); test: Binding affinity to biotinylated SMARCA2 (unknown origin) expressed in Escherichia coli at 0.2 to 1 uM by Biolayer Interferometric analysis; conditions: dose 0.2-1 µM; outline: as §1
[6] = molecular target: Transcription initiation factor TFIID subunit 1 (Homo sapiens) (UniProt P21675); test: Binding affinity to biotinylated TAF1 bromodomain-2 (unknown origin) expressed in Escherichia coli at 0.2 to 1 uM by Biolayer Interferometric analysis; conditions: dose 0.2-1 µM; outline: as §1
Transcription initiation factor TFIID subunit 1 (Homo sapiens), sequence (P21675 whole entry): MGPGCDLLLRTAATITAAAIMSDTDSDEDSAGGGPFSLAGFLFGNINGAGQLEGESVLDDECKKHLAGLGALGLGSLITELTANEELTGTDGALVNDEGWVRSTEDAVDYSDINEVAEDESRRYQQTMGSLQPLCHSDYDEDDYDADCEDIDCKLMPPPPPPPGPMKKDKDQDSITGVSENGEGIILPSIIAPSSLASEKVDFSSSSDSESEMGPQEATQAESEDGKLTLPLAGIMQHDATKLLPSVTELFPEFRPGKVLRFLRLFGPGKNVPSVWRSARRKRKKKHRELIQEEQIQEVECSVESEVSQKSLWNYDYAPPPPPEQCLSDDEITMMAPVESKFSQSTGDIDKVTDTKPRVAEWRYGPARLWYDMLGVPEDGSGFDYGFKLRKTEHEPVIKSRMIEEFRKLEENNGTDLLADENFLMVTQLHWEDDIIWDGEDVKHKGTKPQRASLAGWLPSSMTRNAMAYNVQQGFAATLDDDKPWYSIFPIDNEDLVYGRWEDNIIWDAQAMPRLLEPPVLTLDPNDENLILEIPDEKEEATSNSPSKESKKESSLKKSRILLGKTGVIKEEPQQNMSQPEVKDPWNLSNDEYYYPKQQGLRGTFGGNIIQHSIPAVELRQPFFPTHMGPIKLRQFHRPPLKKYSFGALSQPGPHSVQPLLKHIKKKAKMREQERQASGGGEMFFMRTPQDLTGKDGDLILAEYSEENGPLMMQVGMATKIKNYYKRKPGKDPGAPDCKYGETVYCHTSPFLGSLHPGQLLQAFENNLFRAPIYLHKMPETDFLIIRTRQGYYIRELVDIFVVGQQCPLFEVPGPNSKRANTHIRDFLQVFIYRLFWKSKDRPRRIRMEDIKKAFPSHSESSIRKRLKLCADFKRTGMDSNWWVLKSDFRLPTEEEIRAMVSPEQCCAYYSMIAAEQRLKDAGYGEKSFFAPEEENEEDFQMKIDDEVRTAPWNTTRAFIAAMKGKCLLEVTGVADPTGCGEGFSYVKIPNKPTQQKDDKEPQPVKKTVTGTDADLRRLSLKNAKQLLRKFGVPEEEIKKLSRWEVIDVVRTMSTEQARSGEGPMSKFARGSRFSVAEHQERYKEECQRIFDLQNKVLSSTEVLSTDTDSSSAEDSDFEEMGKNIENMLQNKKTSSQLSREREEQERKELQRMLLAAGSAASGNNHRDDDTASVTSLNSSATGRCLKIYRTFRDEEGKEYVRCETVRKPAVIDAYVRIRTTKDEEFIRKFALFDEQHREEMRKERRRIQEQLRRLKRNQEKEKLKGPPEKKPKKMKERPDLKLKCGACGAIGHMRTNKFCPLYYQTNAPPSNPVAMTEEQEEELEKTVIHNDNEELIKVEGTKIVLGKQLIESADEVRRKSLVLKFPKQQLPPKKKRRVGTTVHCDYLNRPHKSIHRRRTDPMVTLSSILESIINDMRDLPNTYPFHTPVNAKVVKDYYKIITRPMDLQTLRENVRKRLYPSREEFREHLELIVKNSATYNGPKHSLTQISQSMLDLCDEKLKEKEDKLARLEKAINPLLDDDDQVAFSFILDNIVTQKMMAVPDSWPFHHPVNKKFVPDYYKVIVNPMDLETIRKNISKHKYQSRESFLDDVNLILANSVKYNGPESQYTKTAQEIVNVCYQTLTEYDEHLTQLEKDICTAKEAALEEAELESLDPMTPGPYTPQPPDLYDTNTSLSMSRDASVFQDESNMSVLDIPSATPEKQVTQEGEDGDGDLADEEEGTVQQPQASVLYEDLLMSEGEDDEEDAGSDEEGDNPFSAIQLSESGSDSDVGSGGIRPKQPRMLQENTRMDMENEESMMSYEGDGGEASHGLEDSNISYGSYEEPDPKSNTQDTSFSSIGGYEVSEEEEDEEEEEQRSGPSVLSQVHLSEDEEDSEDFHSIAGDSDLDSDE

[7] = molecular target: Histone-lysine N-methyltransferase ASH1L (Homo sapiens) (UniProt Q9NR48); test: Binding affinity to biotinylated ASH1L bromodomain (unknown origin) expressed in Escherichia coli at 0.2 to 1 uM by Biolayer Interferometric analysis; conditions: dose 0.2-1 µM; outline: as §1
[8] = molecular target: Nuclear body protein SP140 (Homo sapiens) (UniProt Q13342); test: Binding affinity to biotinylated SP140 (unknown origin) expressed in Escherichia coli at 0.2 to 1 uM by Biolayer Interferometric analysis; conditions: dose 0.2-1 µM; outline: as §1
[9] = molecular target: T1, Bromodomain-containing protein 9 (Homo sapiens) (UniProt Q9H8M2); test: Binding affinity to biotinylated C-terminal Avi/His-TEV-fused BRD9 (unknown origin) expressed in Escherichia coli by isothermal titration calorimetric analysis
T1 sequence (whole entry): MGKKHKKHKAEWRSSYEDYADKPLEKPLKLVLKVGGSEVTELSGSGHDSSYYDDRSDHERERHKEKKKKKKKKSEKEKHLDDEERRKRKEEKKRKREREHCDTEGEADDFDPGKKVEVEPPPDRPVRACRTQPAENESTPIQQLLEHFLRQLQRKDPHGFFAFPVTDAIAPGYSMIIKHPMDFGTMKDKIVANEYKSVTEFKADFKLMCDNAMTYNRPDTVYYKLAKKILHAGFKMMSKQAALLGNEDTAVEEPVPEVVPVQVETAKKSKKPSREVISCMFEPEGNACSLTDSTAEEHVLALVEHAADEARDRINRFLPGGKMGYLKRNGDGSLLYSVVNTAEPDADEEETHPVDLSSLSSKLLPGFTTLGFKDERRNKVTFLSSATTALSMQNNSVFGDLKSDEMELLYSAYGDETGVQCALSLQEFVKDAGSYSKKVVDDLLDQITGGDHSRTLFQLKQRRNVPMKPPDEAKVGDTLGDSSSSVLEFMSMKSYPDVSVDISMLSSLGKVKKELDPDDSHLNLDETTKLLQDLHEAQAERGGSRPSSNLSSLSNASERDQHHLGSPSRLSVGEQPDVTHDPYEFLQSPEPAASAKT

[10] = molecular target: Histone acetyltransferase p300 (Homo sapiens) (UniProt Q09472); test: Binding affinity to biotinylated EP300 (unknown origin) expressed in Escherichia coli at 0.2 to 1 uM by Biolayer Interferometric analysis; conditions: dose 0.2-1 µM; outline: as §1
[11] = molecular target: Transcription intermediary factor 1-beta (Homo sapiens) (UniProt Q13263); test: Binding affinity to biotinylated TRIM28 (unknown origin) expressed in Escherichia coli at 0.2 to 1 uM by Biolayer Interferometric analysis; conditions: dose 0.2-1 µM; outline: as §1
[12] = molecular target: Chromatin remodeling regulator CECR2 (Homo sapiens) (UniProt Q9BXF3); test: Binding affinity to biotinylated CECR2 (unknown origin) expressed in Escherichia coli at 0.2 to 1 uM by Biolayer Interferometric analysis; conditions: dose 0.2-1 µM; outline: as §1
[13] = molecular target: T1, Bromodomain-containing protein 9 (Homo sapiens); test: Binding affinity to biotinylated BRD9 (unknown origin) expressed in Escherichia coli at 0.2 to 1 uM by Biolayer Interferometric analysis; conditions: dose 0.2-1 µM; outline: as §1
[14] = molecular target: Protein polybromo-1 (Homo sapiens) (UniProt Q86U86); test: Binding affinity to biotinylated PB1 bromodomain-6 (unknown origin) expressed in Escherichia coli at 0.2 to 1 uM by Biolayer Interferometric analysis; conditions: dose 0.2-1 µM; outline: as §1
[15] = molecular target: Bromodomain and WD repeat-containing protein 1 (Homo sapiens) (UniProt Q9NSI6); test: Binding affinity to biotinylated WDR9 (unknown origin) expressed in Escherichia coli at 0.2 to 1 uM by Biolayer Interferometric analysis; conditions: dose 0.2-1 µM; outline: as §1
[16] = molecular target: PH-interacting protein (Homo sapiens) (UniProt Q8WWQ0); test: Binding affinity to biotinylated PHIP (unknown origin) expressed in Escherichia coli at 0.2 to 1 uM by Biolayer Interferometric analysis; conditions: dose 0.2-1 µM; outline: as §1
[17] = molecular target: Bromodomain-containing protein 2 (Homo sapiens) (UniProt P25440); test: Binding affinity to biotinylated BRD2 bromodomain-2 (unknown origin) expressed in Escherichia coli at 0.2 to 1 uM by Biolayer Interferometric analysis; conditions: dose 0.2-1 µM; outline: as §1
Bromodomain-containing protein 2 (Homo sapiens), sequence (P25440 whole entry, looked up): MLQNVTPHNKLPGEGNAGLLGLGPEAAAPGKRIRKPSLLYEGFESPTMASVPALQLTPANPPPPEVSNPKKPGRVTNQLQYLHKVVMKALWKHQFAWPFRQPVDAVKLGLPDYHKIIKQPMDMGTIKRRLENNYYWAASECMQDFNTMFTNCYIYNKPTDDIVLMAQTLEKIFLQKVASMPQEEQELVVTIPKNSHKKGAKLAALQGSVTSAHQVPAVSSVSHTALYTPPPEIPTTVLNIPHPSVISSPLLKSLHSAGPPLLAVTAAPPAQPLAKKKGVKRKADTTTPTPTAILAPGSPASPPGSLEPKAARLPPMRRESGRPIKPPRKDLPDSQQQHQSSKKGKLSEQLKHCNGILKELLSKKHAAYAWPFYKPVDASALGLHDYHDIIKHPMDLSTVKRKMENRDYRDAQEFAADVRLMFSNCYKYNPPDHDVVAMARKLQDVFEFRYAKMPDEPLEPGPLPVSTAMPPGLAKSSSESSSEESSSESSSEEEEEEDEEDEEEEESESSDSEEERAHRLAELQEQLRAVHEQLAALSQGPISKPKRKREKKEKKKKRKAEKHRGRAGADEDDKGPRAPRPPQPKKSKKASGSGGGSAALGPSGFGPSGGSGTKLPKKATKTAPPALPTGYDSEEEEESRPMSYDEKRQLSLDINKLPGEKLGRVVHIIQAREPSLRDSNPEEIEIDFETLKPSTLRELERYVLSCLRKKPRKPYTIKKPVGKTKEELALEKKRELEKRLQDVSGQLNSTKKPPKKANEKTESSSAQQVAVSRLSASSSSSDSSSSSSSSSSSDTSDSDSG

[18] = molecular target: Histone acetyltransferase KAT2A (Homo sapiens) (UniProt Q92830); test: Binding affinity to biotinylated GCN5L2 (unknown origin) expressed in Escherichia coli at 0.2 to 1 uM by Biolayer Interferometric analysis; conditions: dose 0.2-1 µM; outline: as §1
[19] = molecular target: Bromodomain-containing protein 2 (Homo sapiens) (UniProt P25440); test: Binding affinity to biotinylated BRD2 bromodomain-1 (unknown origin) expressed in Escherichia coli at 0.2 to 1 uM by Biolayer Interferometric analysis; conditions: dose 0.2-1 µM; outline: as §1
[20] = molecular target: Bromodomain-containing protein 4 (Homo sapiens) (UniProt O60885); test: Binding affinity to biotinylated BRD4 bromodomain-1 (unknown origin) expressed in Escherichia coli at 0.2 to 1 uM by Biolayer Interferometric analysis; conditions: dose 0.2-1 µM; outline: as §1
[21] = molecular target: Nucleosome-remodeling factor subunit BPTF (Homo sapiens) (UniProt Q12830); test: Binding affinity to biotinylated FALZ (unknown origin) expressed in Escherichia coli at 0.2 to 1 uM by Biolayer Interferometric analysis; conditions: dose 0.2-1 µM; outline: as §1
[22] = molecular target: Peregrin (Homo sapiens) (UniProt P55201); test: Binding affinity to biotinylated BRPF1 bromodomain-1 (unknown origin) expressed in Escherichia coli at 0.2 to 1 uM by Biolayer Interferometric analysis; conditions: dose 0.2-1 µM; outline: as §1
[23] = molecular target: Histone acetyltransferase KAT2B (Homo sapiens) (UniProt Q92831); test: Binding affinity to biotinylated PCAF (unknown origin) expressed in Escherichia coli at 0.2 to 1 uM by Biolayer Interferometric analysis; conditions: dose 0.2-1 µM; outline: as §1
[24] = molecular target: Transcription intermediary factor 1-alpha (Homo sapiens) (UniProt O15164); test: Binding affinity to biotinylated TIF1 bromodomain-1 (unknown origin) expressed in Escherichia coli at 0.2 to 1 uM by Biolayer Interferometric analysis; conditions: dose 0.2-1 µM; outline: as §1
[25] = molecular target: Bromodomain-containing protein 3 (Homo sapiens) (UniProt Q15059); test: Binding affinity to biotinylated BRD3 bromodomain-1 (unknown origin) expressed in Escherichia coli at 0.2 to 1 uM by Biolayer Interferometric analysis; conditions: dose 0.2-1 µM; outline: as §1
Bromodomain-containing protein 3 (Homo sapiens), sequence (Q15059 2-726 limits assumed): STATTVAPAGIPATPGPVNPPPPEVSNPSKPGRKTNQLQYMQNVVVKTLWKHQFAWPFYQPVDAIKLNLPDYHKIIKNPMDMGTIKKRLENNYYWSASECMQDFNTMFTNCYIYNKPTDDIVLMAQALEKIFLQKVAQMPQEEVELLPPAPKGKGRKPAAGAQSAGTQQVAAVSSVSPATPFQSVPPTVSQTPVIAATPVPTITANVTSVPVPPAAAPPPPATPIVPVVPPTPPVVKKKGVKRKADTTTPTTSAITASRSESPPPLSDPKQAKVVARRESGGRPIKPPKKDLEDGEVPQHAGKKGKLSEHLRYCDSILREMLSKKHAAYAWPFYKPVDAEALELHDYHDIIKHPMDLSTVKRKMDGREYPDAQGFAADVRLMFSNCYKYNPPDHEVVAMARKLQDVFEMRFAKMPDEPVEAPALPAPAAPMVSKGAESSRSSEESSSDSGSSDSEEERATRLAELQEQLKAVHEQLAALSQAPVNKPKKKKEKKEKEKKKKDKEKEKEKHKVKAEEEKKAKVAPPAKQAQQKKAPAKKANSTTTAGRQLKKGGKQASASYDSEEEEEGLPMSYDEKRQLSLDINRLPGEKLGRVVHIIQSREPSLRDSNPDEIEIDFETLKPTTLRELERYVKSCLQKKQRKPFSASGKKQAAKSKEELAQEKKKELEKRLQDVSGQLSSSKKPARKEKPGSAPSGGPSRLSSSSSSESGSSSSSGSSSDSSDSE

[26] = molecular target: ATPase family AAA domain-containing protein 2 (Homo sapiens) (UniProt Q6PL18); test: Binding affinity to biotinylated ATAD2 (unknown origin) expressed in Escherichia coli at 0.2 to 1 uM by Biolayer Interferometric analysis; conditions: dose 0.2-1 µM; outline: as §1
[27] = molecular target: Protein polybromo-1 (Homo sapiens) (UniProt Q86U86); test: Binding affinity to biotinylated PB1 bromodomain-1 (unknown origin) expressed in Escherichia coli at 0.2 to 1 uM by Biolayer Interferometric analysis; conditions: dose 0.2-1 µM; outline: as §1
[28] = molecular target: Transcription initiation factor TFIID subunit 1 (Homo sapiens) (UniProt P21675); test: Binding affinity to biotinylated TAF1 bromodomain-1 (unknown origin) expressed in Escherichia coli at 0.2 to 1 uM by Biolayer Interferometric analysis; conditions: dose 0.2-1 µM; outline: as §1
[29] = molecular target: Bromodomain-containing protein 1 (Homo sapiens) (UniProt O95696); test: Binding affinity to biotinylated BRD1 (unknown origin) expressed in Escherichia coli at 0.2 to 1 uM by Biolayer Interferometric analysis; conditions: dose 0.2-1 µM; outline: as §1
[30] = molecular target: CREB-binding protein (Homo sapiens) (UniProt Q92793); test: Binding affinity to biotinylated CREBBP (unknown origin) expressed in Escherichia coli at 0.2 to 1 uM by Biolayer Interferometric analysis; conditions: dose 0.2-1 µM; outline: as §1
[31] = molecular target: Bromodomain testis-specific protein (Homo sapiens) (UniProt Q58F21); test: Binding affinity to biotinylated BRDT bromodomain-2 (unknown origin) expressed in Escherichia coli at 0.2 to 1 uM by Biolayer Interferometric analysis; conditions: dose 0.2-1 µM; outline: as §1
[32] = molecular target: Protein polybromo-1 (Homo sapiens) (UniProt Q86U86); test: Binding affinity to biotinylated PB1 bromodomain-2 (unknown origin) expressed in Escherichia coli at 0.2 to 1 uM by Biolayer Interferometric analysis; conditions: dose 0.2-1 µM; outline: as §1
[33] = molecular target: Bromodomain and WD repeat-containing protein 3 (Homo sapiens) (UniProt Q6RI45); test: Binding affinity to biotinylated BRWD3 bromodomain-2 (unknown origin) expressed in Escherichia coli at 0.2 to 1 uM by Biolayer Interferometric analysis; conditions: dose 0.2-1 µM; outline: as §1
[34] = molecular target: Tyrosine-protein kinase BAZ1B (Homo sapiens) (UniProt Q9UIG0); test: Binding affinity to biotinylated BAZ1B (unknown origin) expressed in Escherichia coli at 0.2 to 1 uM by Biolayer Interferometric analysis; conditions: dose 0.2-1 µM; outline: as §1
[35] = molecular target: ATPase family AAA domain-containing protein 2B (Homo sapiens) (UniProt Q9ULI0); test: Binding affinity to biotinylated KIAA1240 (unknown origin) expressed in Escherichia coli at 0.2 to 1 uM by Biolayer Interferometric analysis; conditions: dose 0.2-1 µM; outline: as §1
[36] = molecular target: SWI/SNF-related matrix-associated actin-dependent regulator of chromatin subfamily A member 4 (Homo sapiens, UniProt P51532); test: Binding affinity to biotinylated SMARCA4 (unknown origin) expressed in Escherichia coli at 0.2 to 1 uM by Biolayer Interferometric analysis; conditions: dose 0.2-1 µM; outline: as §1
[37] = molecular target: Bromodomain-containing protein 4 (Homo sapiens) (UniProt O60885); test: Binding affinity to biotinylated BRD4 bromodomain-2 (unknown origin) expressed in Escherichia coli at 0.2 to 1 uM by Biolayer Interferometric analysis; conditions: dose 0.2-1 µM; outline: as §1
[38] = molecular target: Bromodomain-containing protein 3 (Homo sapiens) (UniProt Q15059); test: Binding affinity to biotinylated BRD3 bromodomain-2 (unknown origin) expressed in Escherichia coli at 0.2 to 1 uM by Biolayer Interferometric analysis; conditions: dose 0.2-1 µM; outline: as §1
[39] = molecular target: Protein polybromo-1 (Homo sapiens) (UniProt Q86U86); test: Binding affinity to biotinylated PB1 bromodomain-4 (unknown origin) expressed in Escherichia coli at 0.2 to 1 uM by Biolayer Interferometric analysis; conditions: dose 0.2-1 µM; outline: as §1

CCCOc1ccn2c(C(C)=O)cc(-c3ccccc3S(C)(=O)=O)c2c1
Activity [1]: inactive
Activity [2]: inactive
Activity [3]: inactive
Activity [4]: inactive
Activity [5]: inactive
Activity [6]: inactive
Activity [7]: inactive
Activity [8]: inactive
Kb [9]: 0.826 10^6/M
Activity [10]: inactive
Activity [11]: inactive
Activity [12]: inactive
Activity [13]: Active
Activity [14]: inactive
Activity [15]: inactive
Activity [16]: inactive
Activity [17]: inactive
Activity [18]: inactive
Activity [19]: inactive
Activity [20]: inactive
Activity [21]: inactive
Activity [22]: inactive
Activity [23]: inactive
Activity [24]: inactive
Activity [25]: inactive
Activity [26]: inactive
Activity [27]: inactive
Activity [28]: inactive
Activity [29]: inactive
Activity [30]: inactive
Activity [31]: inactive
Activity [32]: inactive
Activity [33]: inactive
Activity [34]: inactive
Activity [35]: inactive
Activity [36]: inactive
Activity [37]: inactive
Activity [38]: inactive
Activity [39]: inactive
